The source made the active and inactive calls. The rule behind the calls is not given here.
Legend:
Ramos [1] = test: Antiproliferative activity against human Ramos cells over expressing BTK after 48 hrs by CCK-8 assay; format: functional, cell-based
Method in brief: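 Cells seeded at 3,000–5,000 per well in RPMI1640 with 10% FBS, held one day at 37 °C and 5% CO₂, then exposed to compound for 48 h. Concentrations ran 1.25 to 40 µM, five replicates per concentration. Read-out is CCK-8 absorbance at 450 nm. IC50 comes from five-point dose-response curves, as the mean of at least three separate experiments.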

PBMC [2] = test: Cytotoxicity against human PBMC at 5 to 10 uM after 24 hrs by acridine orange/propidium iodide staining-based fluorescent microscopic analysis relative to control; format: cell-based
Method in brief: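 PBMC isolated on Lymphoprep (density 1.077 g/ml) from venous blood of one healthy adult, seeded about 2.5 × 10⁵ cells/well in RPMI1640 with 10% FBS. Treated at 5, 10 or 20 µM for 24 h at 37 °C, 5% CO₂, five replicates per concentration. Stained with AO/PI (1.0 µg/mL each, in PBS) for 10 min at room temperature. Live cells counted by fluorescence microscopy and counting chamber.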

Ramos [3] = test: Induction of apoptosis in human Ramos cells assessed as viable cells at 10 uM after 48 hrs by annexin V-FITC/propidium iodide staining-based flow cytometric analysis relative to control; format: functional; conditions: read-out: Activity
Method in brief: (§1)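 Ramos cells at 3 to 5 × 10⁵ cells/well were exposed for 48 h in medium with 5% FBS, with DMSO as solvent control. Cells were then fixed in ethanol at 4 °C, stained with Annexin V-FITC/propidium iodide and analysed by flow cytometry. One representative experiment is shown.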

Ramos [4] = test: Induction of apoptosis in human Ramos cells assessed as early apoptotic cells at 10 uM after 48 hrs by annexin V-FITC/propidium iodide staining-based flow cytometric analysis relative to control; format: functional; method in brief: as §1
Ramos [5] = test: Induction of apoptosis in human Ramos cells assessed as late apoptotic cells at 10 uM after 48 hrs by annexin V-FITC/propidium iodide staining-based flow cytometric analysis relative to control; format: functional; method in brief: as §1
Ramos [6] = test: Induction of apoptosis in human Ramos cells assessed as necrotic cells at 10 uM after 48 hrs by annexin V-FITC/propidium iodide staining-based flow cytometric analysis (reference value: 0.2%); format: functional; method in brief: as §1
[7] = target: Tyrosine-protein kinase BTK (Homo sapiens, UniProt Q06187); test: Inhibition of human recombinant full-length N-terminal His-tagged BTK expressed in baculovirus infected Sf9 insect cells after 60 mins by ADP-Glo kinase assay
Raji = test: Antiproliferative activity against human Raji cells over expressing BTK after 48 hrs by CCK-8 assay; format: functional, cell-based
Method in brief: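 Cells seeded at 3,000–5,000 per well in RPMI1640 with 10% FBS, held one day at 37 °C and 5% CO₂, then exposed to compound for 48 h. Read-out is CCK-8 absorbance at 450 nm. IC50 comes from five-point dose-response curves, as the mean of at least three separate experiments.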

Ramos [8] = test: Antiproliferative activity against human Ramos cells over expressing BTK at 10 uM after 72 hrs by CCK-8 assay; format: functional, cell-based
Method in brief: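 Ramos cells in RPMI-1640 with 10% FBS at 37 °C and 5% CO₂ were treated at 5, 10 or 20 µM for 24, 48 and 72 h. Viability was read by CCK-8 against an untreated control.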

PBMC [9] = test: Cytotoxicity against human PBMC at 5 to 10 uM after 24 hrs by acridine orange/propidium iodide staining-based fluorescent microscopic analysis; format: cell-based
Method in brief: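 PBMC were isolated from venous blood of a healthy adult on Lymphoprep (density 1.077 g/ml), washed in PBS and seeded at about 2.5 × 10⁵ cells/well. Cells were treated at 5, 10 or 20 µM, five replicates, for 24 h at 37 °C in RPMI1640 with 10% FBS. Staining was AO/PI, 1.0 µg/mL each, for 10 min at room temperature. Live cells were counted under a fluorescence microscope with a counting chamber.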

Ramos [10] = test: Induction of apoptosis in human Ramos cells assessed as viable cells at 1 uM after 48 hrs by annexin V-FITC/propidium iodide staining-based flow cytometric analysis relative to control; format: functional; conditions: read-out: Activity
Ramos [11] = test: Induction of apoptosis in human Ramos cells assessed as early apoptotic cells at 1 uM after 48 hrs by annexin V-FITC/propidium iodide staining-based flow cytometric analysis relative to control; format: functional
Ramos [12] = test: Induction of apoptosis in human Ramos cells assessed as late apoptotic cells at 1 uM after 48 hrs by annexin V-FITC/propidium iodide staining-based flow cytometric analysis relative to control; format: functional
Ramos [13] = test: Induction of apoptosis in human Ramos cells assessed as necrotic cells at 1 uM after 48 hrs by annexin V-FITC/propidium iodide staining-based flow cytometric analysis (reference value: 0.2%); format: functional
Ramos [14] = test: Induction of apoptosis in human Ramos cells assessed as viable cells at 5 uM after 48 hrs by annexin V-FITC/propidium iodide staining-based flow cytometric analysis relative to control; format: functional; conditions: read-out: Activity
Ramos [15] = test: Induction of apoptosis in human Ramos cells assessed as late apoptotic cells at 5 uM after 48 hrs by annexin V-FITC/propidium iodide staining-based flow cytometric analysis relative to control; format: functional
Ramos [16] = test: Induction of apoptosis in human Ramos cells assessed as early apoptotic cells at 5 uM after 48 hrs by annexin V-FITC/propidium iodide staining-based flow cytometric analysis relative to control; format: functional
Ramos [17] = test: Induction of apoptosis in human Ramos cells assessed as necrotic cells at 5 uM after 48 hrs by annexin V-FITC/propidium iodide staining-based flow cytometric analysis (reference value: 0.2%); format: functional

Sequence of Tyrosine-protein kinase BTK (Q06187 whole entry): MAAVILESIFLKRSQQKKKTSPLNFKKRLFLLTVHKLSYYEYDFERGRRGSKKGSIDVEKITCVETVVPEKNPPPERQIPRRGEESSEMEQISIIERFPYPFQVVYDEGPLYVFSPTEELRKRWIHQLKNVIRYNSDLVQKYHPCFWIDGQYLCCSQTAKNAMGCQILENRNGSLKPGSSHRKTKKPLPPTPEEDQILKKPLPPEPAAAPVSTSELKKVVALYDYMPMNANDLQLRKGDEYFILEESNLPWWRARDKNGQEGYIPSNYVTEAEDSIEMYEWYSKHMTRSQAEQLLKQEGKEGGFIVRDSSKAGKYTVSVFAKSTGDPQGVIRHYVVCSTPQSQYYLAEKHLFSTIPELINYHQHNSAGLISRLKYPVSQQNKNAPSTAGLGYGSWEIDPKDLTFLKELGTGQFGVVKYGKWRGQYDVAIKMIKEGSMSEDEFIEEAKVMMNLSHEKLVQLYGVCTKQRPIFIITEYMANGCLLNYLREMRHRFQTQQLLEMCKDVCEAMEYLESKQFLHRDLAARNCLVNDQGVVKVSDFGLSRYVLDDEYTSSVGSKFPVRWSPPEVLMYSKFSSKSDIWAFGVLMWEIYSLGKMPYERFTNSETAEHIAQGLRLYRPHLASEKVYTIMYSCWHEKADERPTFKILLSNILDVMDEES

Structure (SMILES) | IC50 (Ramos [1]) [µM] | IC50 [7] [µM] | IC50 (Raji) [µM] | further results
C=CC(=O)N1CCC[C@@H](n2nc(-c3ccc(Oc4ccccc4)cc3)c3c(N)ncnc32)C1 [IBRUTINIB] | 5.88 |  |  | Activity (PBMC [2]): 50%; viability at 10 µM (Ramos [3]): 40.2%; Activity (Ramos [4]): 37.6%; Activity (Ramos [5]): 7.5%; Activity (Ramos [6]): 14.7%
C=CC(=O)Nc1cccc(Oc2nc(Nc3ccc(NS(=O)(=O)c4ccc(C)cc4)c(C)c3)ncc2Cl)c1 | 7.23 | 0.00105 | 18.7 | 
C=CC(=O)Nc1cccc(Nc2nc(Nc3ccc(NS(=O)(=O)c4ccc(F)cc4)c(C)c3)ncc2Cl)c1 | 6.44 | 0.0786 | 10.5 | 
C=CC(=O)Nc1cccc(Oc2nc(Nc3ccc(NS(=O)(=O)c4ccc(OC)cc4)cc3)ncc2Cl)c1 | > 40 | 0.00042 | 40.9 | 
C=CC(=O)Nc1cccc(Nc2nc(Nc3ccc(NS(=O)(=O)c4ccc(C)cc4)cc3)ncc2Cl)c1 | > 40 | 0.0585 | 17.4 | 
C=CC(=O)Nc1cccc(Nc2nc(Nc3ccc(NS(=O)(=O)c4ccc(OC)cc4)cc3)ncc2F)c1 | > 40 | 0.00092 | 36.9 | 
C=CC(=O)Nc1cccc(Nc2nc(Nc3ccc(NS(=O)(=O)c4ccc(OC)cc4)cc3)ncc2Cl)c1 | 18.8 | 0.00914 | 15.5 | 
C=CC(=O)Nc1cccc(Nc2nc(Nc3ccc(NS(=O)(=O)c4ccc(F)cc4)c(OC)c3)ncc2Cl)c1 | 6.49 | 0.00118 | 13.2 | Activity (Ramos [8]): Active; Activity (PBMC [9]): Non-Toxic; viability at 1 µM (Ramos [10]): 55.4%; Activity (Ramos [11]): 23.3%; Activity (Ramos [12]): 4.3%; Activity (Ramos [13]): 17%; viability at 5 µM (Ramos [14]): 25%; Activity (Ramos [15]): 54.6%; Activity (Ramos [16]): 7.2%; Activity (Ramos [17]): 13.2%
C=CC(=O)Nc1cccc(Nc2nc(Nc3ccc(OCCOC)cc3)ncc2F)c1 [SPEBRUTINIB] | 18.8 |  |  | viability at 10 µM (Ramos [3]): 50.9%; Activity (Ramos [4]): 27.7%; Activity (Ramos [5]): 5.9%; Activity (Ramos [6]): 15.6%
C=CC(=O)Nc1cccc(Nc2nc(Nc3ccc(NS(=O)(=O)c4ccc(OC)cc4)cc3)ncc2[N+](=O)[O-])c1 | > 40 | 0.0238 | 18.7 | 
C=CC(=O)Nc1cccc(Nc2nc(Nc3ccc(NS(=O)(=O)c4ccc(C)cc4)c(OC)c3)ncc2[N+](=O)[O-])c1 | > 40 | > 0.1 | 34.1 | 
C=CC(=O)Nc1cccc(Nc2nc(Nc3ccc(NS(=O)(=O)c4ccc(F)cc4)c(C)c3)ncc2[N+](=O)[O-])c1 | > 40 | 0.0854 | 22.4 | 
C=CC(=O)Nc1cccc(Nc2nc(Nc3ccc(NS(=O)(=O)c4ccc(C)cc4)c(C)c3)ncc2[N+](=O)[O-])c1 | 38 | 0.0486 | 14.2 | 

From ChEMBL document CHEMBL4052620, “Design and synthesis of sulfonamide-substituted diphenylpyrimidines (SFA-DPPYs) as potent Bruton's tyrosine kinase (BTK) inhibitors with improved activity toward B-cell lymphoblastic leukemia” (Eur J Med Chem, 2017)
